Measured values: ChEMBL document CHEMBL1157573, “BRAF inhibitors based on an imidazo[4,5]pyridin-2-one scaffold and a meta substituted middle ring” (J Med Chem, 2010)
pIC50: −log10 of the molar value.

Tests used:
[1] = biological target: T1, Serine/threonine-protein kinase B-raf (Homo sapiens, UniProt P15056, V600E); test: Inhibition of human BRAF V600E mutant expressed in Sf9 cells
[2] = biological target: T1, Serine/threonine-protein kinase B-raf; test: Inhibition of BRAF V600E mutant-mediated ERK phosphorylation in human WM266.4 cells; format: cell-based
[3] = Antiproliferative activity against human WM266.4 cells after 6 days by SRB assay; format: functional; conditions: WM 266-4, 144 h
Outline: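 SRB cell proliferation assay on WM266.4 melanoma cells, which carry mutant BRAF. Growth inhibition is reported as GI50.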

T1 sequence (P15056 2-766 V600E limits assumed): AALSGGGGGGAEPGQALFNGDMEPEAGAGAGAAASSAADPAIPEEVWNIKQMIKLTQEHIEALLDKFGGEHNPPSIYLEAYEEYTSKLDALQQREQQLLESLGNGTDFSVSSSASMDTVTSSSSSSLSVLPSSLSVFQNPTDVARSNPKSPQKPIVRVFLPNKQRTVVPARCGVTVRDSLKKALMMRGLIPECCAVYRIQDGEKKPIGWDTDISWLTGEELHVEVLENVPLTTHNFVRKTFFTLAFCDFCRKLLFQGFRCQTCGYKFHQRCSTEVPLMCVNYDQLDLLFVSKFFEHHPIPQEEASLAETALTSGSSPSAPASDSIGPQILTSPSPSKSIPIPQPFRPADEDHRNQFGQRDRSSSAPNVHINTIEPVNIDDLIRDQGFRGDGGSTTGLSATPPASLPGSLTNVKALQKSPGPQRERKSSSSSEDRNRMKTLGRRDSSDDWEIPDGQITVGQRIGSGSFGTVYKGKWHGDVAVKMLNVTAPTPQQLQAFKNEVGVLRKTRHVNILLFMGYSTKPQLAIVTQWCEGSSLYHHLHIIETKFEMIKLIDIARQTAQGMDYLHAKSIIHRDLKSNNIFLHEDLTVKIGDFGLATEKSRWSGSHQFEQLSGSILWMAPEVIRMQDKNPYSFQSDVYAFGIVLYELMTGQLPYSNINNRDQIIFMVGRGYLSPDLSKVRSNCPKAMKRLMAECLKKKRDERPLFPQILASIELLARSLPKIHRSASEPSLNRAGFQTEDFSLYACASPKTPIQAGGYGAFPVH

Row | SMILES | pIC50 [1] | pIC50 [2] | GI50 [3]
1 | COc1ccc(NC(=O)c2cccc(OC(F)(F)F)c2)cc1Oc1ccnc2[nH]c(=O)[nH]c12 | 6.47 | < 4.00 | –
2 | O=C(Nc1cccc(Oc2ccnc3[nH]c(=O)[nH]c23)c1)c1ccccc1 | 4.60 | < 4.00 | 1.54 µM
3 | O=C(Nc1ccc(Oc2ccnc3[nH]c(=O)[nH]c23)cc1)c1cc(F)cc(N2CCOCC2)c1 | < 4.00 | – | –
4 | O=C(Nc1cc(Oc2ccnc3[nH]c(=O)[nH]c23)c(Cl)cc1Cl)c1cccc(OC(F)(F)F)c1 | 6.11 | < 4.00 | 1.2 µM
5 | O=C(Nc1ccc(Oc2ccnc3[nH]c(=O)[nH]c23)cc1)c1ccc(Br)cc1 | 4.85 | – | –
6 | O=C(Nc1cccc(Oc2ccnc3[nH]c(=O)[nH]c23)c1)c1ccc(Cl)cc1 | 4.17 | < 4.00 | 9.1 µM
7 | O=c1[nH]c2nccc(Oc3cccc(NS(=O)(=O)c4ccc(Cl)c(C(F)(F)F)c4)c3)c2[nH]1 | 5.17 | 4.18 | 40 µM
8 | O=C(Nc1cccc(Oc2ccnc3[nH]c(=O)[nH]c23)c1)c1cc(Cl)cc(OC(F)(F)F)c1 | 7.15 | 4.84 | 6.5 µM
9 | CC(C)c1cc(C(=O)Nc2cccc(Oc3ccnc4[nH]c(=O)[nH]c34)c2)n(-c2ccccc2)n1 | 7.06 | 4.86 | 5.7 µM
10 | CC(C)(C)c1cc(NC(=O)Nc2cccc(Oc3ccnc4[nH]c(=O)[nH]c34)c2)n(-c2ccc(F)cc2)n1 | 6.91 | 5.71 | –
11 | O=C(Nc1cccc(Oc2ccnc3[nH]c(=O)[nH]c23)c1)c1ccnc(Cl)c1 | 4.03 | < 4.00 | 25 µM
12 | Cc1ccc(-n2nc(C(F)(F)F)cc2NC(=O)c2cccc(Oc3ccnc4[nH]c(=O)[nH]c34)c2)cc1 | 6.30 | 4.83 | 32 µM
13 | O=C(Nc1cccc(Oc2ccnc3[nH]c(=O)[nH]c23)c1)c1cccc2c1OCCO2 | < 4.00 | < 4.00 | 40 µM
14 | O=c1[nH]c2nccc(Oc3cccc(NS(=O)(=O)c4cccc(C(F)(F)F)c4)c3)c2[nH]1 | 4.81 | 4.24 | 0.83 µM
15 | Cc1cc(C(=O)Nc2cccc(Oc3ccnc4[nH]c(=O)[nH]c34)c2)n(C)n1 | < 4.00 | 4.10 | –
16 | O=C(Cc1ccccc1)Nc1cccc(Oc2ccnc3[nH]c(=O)[nH]c23)c1 | 4.06 | < 4.00 | –
17 | CN(C)c1cccc(C(=O)Nc2cccc(Oc3ccnc4[nH]c(=O)[nH]c34)c2)c1 | < 4.00 | 4.38 | –
18 | O=C(Nc1cccc(Oc2ccnc3[nH]c(=O)[nH]c23)c1)c1ccnn1-c1ccccc1 | < 4.00 | 4.04 | 15.6 µM

Row | SMILES | pIC50 [1] | pIC50 [2] | GI50 [3]
19 | O=C(Nc1cccc(OC(F)(F)C(F)F)c1)c1cccc(Oc2ccnc3[nH]c(=O)[nH]c23)c1 | 6.62 | 5.10 | 0.677 µM
20 | O=C(Nc1cccc(SC(F)(F)F)c1)c1cccc(Oc2ccnc3[nH]c(=O)[nH]c23)c1 | 6.73 | 4.89 | 9.2 µM
21 | O=c1[nH]c2nccc(Oc3ccc(NS(=O)(=O)c4ccc(Cl)c(C(F)(F)F)c4)cc3)c2[nH]1 | < 4.00 | – | –
22 | O=C(Nc1cccc(Oc2ccnc3[nH]c(=O)[nH]c23)c1)c1cc(Cl)cc(C(F)(F)F)c1 | 6.16 | 4.62 | 3.3 µM
23 | CCC(C)(C)c1cccc(C(=O)Nc2cccc(Oc3ccnc4[nH]c(=O)[nH]c34)c2)c1 | 7.40 | 5.51 | –
24 | O=C(Nc1cccc(Oc2ccnc3[nH]c(=O)[nH]c23)c1)c1cccc(-n2ccnc2)c1 | < 5.00 | < 4.00 | 6.2 µM
25 | CC(C)(C)c1cccc(NC(=O)Nc2cccc(Oc3ccnc4[nH]c(=O)[nH]c34)c2)c1 | 6.71 | 4.99 | 12.9 µM
26 | Cc1ccc(Oc2ccnc3[nH]c(=O)[nH]c23)cc1NC(=O)c1cccc(OC(F)(F)F)c1 | < 5.00 | < 4.00 | –
27 | O=C(Nc1ccc(Oc2ccnc3[nH]c(=O)[nH]c23)cc1)c1ccc(Cl)c(C(F)(F)F)c1 | 4.80 | – | –
28 | O=c1[nH]c2nccc(Oc3cccc(NS(=O)(=O)c4cccc(OC(F)(F)F)c4)c3)c2[nH]1 | 4.95 | 4.03 | 0.83 µM
29 | O=C(Nc1cccc(Oc2ccnc3[nH]c(=O)[nH]c23)c1)c1cccc(-n2cccc2)c1 | 7.24 | 4.69 | 1.1 µM
30 | O=C(Nc1cccc(OC(F)(F)F)c1)c1cccc(Oc2ccnc3[nH]c(=O)[nH]c23)c1 | 7.32 | 4.84 | 2.4 µM
31 | O=c1[nH]c2nccc(Oc3cccc(NCc4cccc(OC(F)(F)F)c4)c3)c2[nH]1 | < 5.00 | < 4.00 | 0.74 µM
32 | O=C(Nc1cccc(Oc2ccnc3[nH]c(=O)[nH]c23)c1)Nc1cc(C(F)(F)F)ccc1N1CCOCC1 | 6.13 | 4.38 | 16.7 µM
33 | O=C(Cc1cccc(C(F)(F)F)c1)Nc1cccc(Oc2ccnc3[nH]c(=O)[nH]c23)c1 | < 5.00 | 4.75 | 25.7 µM
34 | O=C(Nc1cccc(Oc2ccnc3[nH]c(=O)[nH]c23)c1)c1ccc2nsnc2c1 | < 4.00 | < 4.00 | 8.3 µM
35 | O=C(Nc1cc(Oc2ccnc3[nH]c(=O)[nH]c23)ccc1Cl)c1cccc(OC(F)(F)F)c1 | 6.62 | < 4.00 | 35 µM
36 | O=C(Nc1cccc(Oc2ccnc3[nH]c(=O)[nH]c23)c1)c1cccc2ccccc12 | 6.04 | 4.54 | 23 µM

Continued, in another order:

Row | pIC50 [1] | pIC50 [2] | SMILES | GI50 [3]
37 | 7.19 | 4.78 | COc1cc(NC(=O)c2cccc(OC(F)(F)F)c2)cc(Oc2ccnc3[nH]c(=O)[nH]c23)c1 | –
38 | 7.64 | – | O=C(Nc1ccc(Oc2ccnc3[nH]c(=O)[nH]c23)cc1)Nc1ccc(Cl)c(C(F)(F)F)c1 | –
39 | 5.56 | 4.30 | O=C(Nc1cccc(F)c1)Nc1cccc(Oc2ccnc3[nH]c(=O)[nH]c23)c1 | 3.3 µM
40 | 5.95 | 4.41 | O=C(Nc1cccc(Oc2ccnc3[nH]c(=O)[nH]c23)c1)Nc1ccc(F)c(F)c1 | 3.7 µM
41 | 7.21 | 4.68 | O=C(Nc1cccc(Oc2ccnc3[nH]c(=O)[nH]c23)c1)c1cc(F)cc(N2CCOCC2)c1 | 25.1 µM
42 | < 5.00 | < 4.00 | Cc1ccc(NC(=O)c2cccc(OC(F)(F)F)c2)cc1Oc1ccnc2[nH]c(=O)[nH]c12 | 38 µM
43 | 6.14 | < 4.00 | O=C(Nc1cccc(Oc2ccnc3[nH]c(=O)[nH]c23)c1)c1ccc(C(F)(F)F)cc1 | –
44 | < 4.00 | 4.42 | O=C(Nc1cccc(Oc2ccnc3[nH]c(=O)[nH]c23)c1)c1cnn(-c2ccccc2)c1C(F)(F)F | 3.3 µM
45 | 6.56 | 4.86 | CC(C)(C)c1cc(C(=O)Nc2cccc(Oc3ccnc4[nH]c(=O)[nH]c34)c2)n(-c2ccccc2)n1 | 3.1 µM
46 | < 4.00 | < 4.00 | O=C(Nc1cccc(Oc2ccnc3[nH]c(=O)[nH]c23)c1)c1cccc2c1OCCCO2 | 48 µM
47 | 4.66 | 4.18 | O=C(Nc1cccc(Oc2ccnc3[nH]c(=O)[nH]c23)c1)c1ccc2sccc2c1 | 1.5 µM
48 | 6.23 | 5.69 | Cc1ccc(-n2nc(C(C)(C)C)cc2NC(=O)c2cccc(Oc3ccnc4[nH]c(=O)[nH]c34)c2)cc1 | –
49 | 4.10 | 4.45 | O=C(Nc1cccc(Oc2ccnc3[nH]c(=O)[nH]c23)c1)c1ccccc1OC(F)(F)F | 1.3 µM
50 | 7.31 | 4.56 | O=C(Nc1cccc(Oc2ccnc3[nH]c(=O)[nH]c23)c1)c1ccc(F)c(OC(F)(F)F)c1 | 7.4 µM
51 | < 4.00 | – | O=c1[nH]c2nccc(Oc3ccc(NS(=O)(=O)c4cccc(C(F)(F)F)c4)cc3)c2[nH]1 | –
52 | 4.03 | < 4.00 | O=C(CCc1ccccc1)Nc1cccc(Oc2ccnc3[nH]c(=O)[nH]c23)c1 | 30.9 µM
53 | < 5.00 | < 4.00 | Cc1c(NC(=O)c2cccc(OC(F)(F)F)c2)cccc1Oc1ccnc2[nH]c(=O)[nH]c12 | –
54 | 6.94 | < 4.00 | O=C(Nc1cccc(Oc2ccnc3[nH]c(=O)[nH]c23)c1)c1cccc(N2CCCC2)c1 | > 10 µM
55 | 7.05 | 5.09 | O=C(Nc1ccc(Cl)c(C(F)(F)F)c1)c1cccc(Oc2ccnc3[nH]c(=O)[nH]c23)c1 | 7.3 µM
56 | 5.33 | 4.46 | O=C(Nc1cc(C(F)(F)F)ccc1F)c1cccc(Oc2ccnc3[nH]c(=O)[nH]c23)c1 | 31 µM
57 | 6.40 | 5.32 | Cc1ccc(-n2nc(C(F)(F)F)cc2NC(=O)Nc2cccc(Oc3ccnc4[nH]c(=O)[nH]c34)c2)cc1 | 4.28 µM
58 | 4.60 | 4.67 | O=c1[nH]c2nccc(Oc3cccc(NS(=O)(=O)c4cccc5ccccc45)c3)c2[nH]1 | 0.85 µM
59 | 6.07 | – | O=c1[nH]c2nccc(Oc3ccc(NS(=O)(=O)c4ccccc4)cc3)c2[nH]1 | –
60 | 5.78 | 4.53 | O=c1[nH]c2nccc(Oc3cccc(NS(=O)(=O)c4ccccc4)c3)c2[nH]1 | 0.175 µM
61 | 5.81 | 4.00 | O=C(Nc1cccc(Oc2ccnc3[nH]c(=O)[nH]c23)c1)c1cccc(Br)c1 | 0.907 µM
62 | < 4.00 | < 4.00 | CC(C)(C)c1cc(C(=O)Nc2cccc(Oc3ccnc4[nH]c(=O)[nH]c34)c2)n(Cc2ccccc2)n1 | –
63 | < 5.00 | 4.89 | O=C(Cc1cccc(OC(F)(F)F)c1)Nc1cccc(Oc2ccnc3[nH]c(=O)[nH]c23)c1 | 29.4 µM
64 | 6.89 | 6.08 | Cc1ccc(-n2nc(C(C)(C)C)cc2NC(=O)Nc2cccc(Oc3ccnc4[nH]c(=O)[nH]c34)c2)cc1 | 0.705 µM
65 | 6.91 | 4.55 | O=C(Nc1cccc(Oc2ccnc3[nH]c(=O)[nH]c23)c1)c1ccc(Cl)c(C(F)(F)F)c1 | 13.4 µM
